According to ChEMBL document CHEMBL1152198, “C-2-aryl O-substituted HI-236 derivatives as non-nucleoside HIV-1 reverse-transcriptase inhibitors” (Bioorg Med Chem, 2008):

Assays:
[1] = test system: Human immunodeficiency virus 1; experiment: Antiviral activity against nevirapine-resistant HIV1 with reverse transcriptase Y181C mutation in human MT2 cells assessed as inhibition of viral replication after 5 days by MTT assay; assay type: functional, organism-based; conditions: Human immunodeficiency virus 1, MT2, 120 h
Summary of the method: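 MT-2 cells at 1×10^5 cells/mL infected at MOI 0.1 (wild-type HIV-III_B or Y181C mutant), cultured 5 days in RPMI 1640 with 10% dFBS and kanamycin across a range of compound concentrations, triplicate wells. MTT added for 5 h, cells lysed with acidified isopropanol, A595 read. EC50 taken from dose-response curves of triplicate means as concentration inhibiting viral replication by 50%.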

[2] = Therapeutic index, ratio of CC50 for human MT2 cells to EC50 for HIV1 3B; assay type: cell-based; conditions: read-out: Ratio CC50/EC50
Summary of the method: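 MT-2 cells at 1×10^5 cells/mL, HIV-III_B or mock infection at MOI 0.1, 5 days with graded compound, triplicate; MTT read-out at 595 nm. Index computed as CC50 (mock-infected cells) over EC50 (viral replication), both from dose-response curves.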

[3] = test system: Human immunodeficiency virus 1; experiment: Antiviral activity against wild-type HIV1 3B infected in human MT2 cells assessed as inhibition of viral replication after 5 days by MTT assay; conditions: Human immunodeficiency virus 1, 3B, MT2, 120 h
MT2 [4] = experiment: Cytotoxicity against mock-infected human MT2 cells after 5 days by MTT assay; assay type: cell-based; conditions: mt2, 120 h
Summary of the method: (§1)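 Infected (Y181C, MOI 0.1) or mock-infected MT-2 cells at 1×10^5 cells/mL exposed 5 days to graded compound concentrations in RPMI 1640/10% dFBS/kanamycin, triplicate. Viability by MTT (5 h), acidified isopropanol lysis, absorbance 595 nm. CC50 read from triplicate-mean dose-response curves as concentration reducing viable cells by 50%.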

[5] = Therapeutic index, ratio of CC50 for HIV1 Y181C mutant infected human MT2 cells to EC50 for HIV1 with reverse transcriptase Y181C mutation; assay type: cell-based; conditions: read-out: Ratio CC50/EC50
Summary of the method: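 MT-2 cells (1×10^5 cells/mL), infected with Y181C mutant HIV-1 at MOI 0.1 or mock-infected, were cultured 5 days in RPMI 1640 with 10% dFBS and kanamycin at varying compound concentrations, in triplicate. MTT was added for 5 h, cells were lysed with acidified isopropanol, and A595 was read. EC50 (50% inhibition of viral replication) and CC50 (50% loss of viable cells) came from averaged dose-response curves.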

[6] = molecular target: Human immunodeficiency virus type 1 reverse transcriptase (Human immunodeficiency virus 1, UniProt Q72547); experiment: Inhibition of HIV1 3B reverse transcriptase
Summary of the method: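 Steady-state single-nucleotide incorporation: 6 nM RT (active-site titrated) pre-incubated at least 15 min with 1 μM 5'-radiolabeled primer/template, then at least 15 min on ice with inhibitor (DMSO under 2%, DMSO-only control). Started with 5 μM dTTP and 10 mM MgCl2 (final), 15 min at 37 °C, EDTA quench. Products resolved on 20% denaturing PAGE; hyperbolic fit gives IC50.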

MT2 [7] = experiment: Cytotoxicity against HIV1 Y181C mutant infected human MT2 cells after 5 days by MTT assay; assay type: cell-based; conditions: mt2, 120 h; summary of the method: as §1

| SMILES | EC50 [1] | selectivity ratio [2] | EC50 [3] | CC50 (MT2 [4]) | selectivity ratio [5] | IC50 [6] | CC50 (MT2 [7]) |
| --- | --- | --- | --- | --- | --- | --- | --- |
| COc1ccc(OC)c(CCNC(=S)Nc2ccc(Br)cn2)c1 | 1200 nM | 21 | 48 nM | 1000 nM | 15 | 28 nM | 18000 nM |
| C#CCCOc1ccc(OC)cc1CCNC(=S)Nc1ccc(Br)cn1 | < 200 nM | 38 | 26 nM | 1000 nM | > 20 | 3.8 nM | 4000 nM |
| COC(=O)COc1ccc(OC)cc1CCNC(=S)Nc1ccc(Br)cn1 |  | 4 | 12000 nM | 48000 nM |  | 100 nM |  |
| C=CCOc1ccc(OC)cc1CCNC(=S)Nc1ccc(Br)cn1 |  | 55 | 200 nM | 11000 nM |  |  |  |
| COc1ccc(OCc2ccccc2)c(CCNC(=S)Nc2ccc(Br)cn2)c1 |  | 18 | 220 nM | 4000 nM |  |  |  |
| COc1ccc(OCCO)c(CCNC(=S)Nc2ccc(Br)cn2)c1 |  | 83 | 12 nM | 1000 nM |  | 19 nM |  |
| COc1ccc(OCCCO)c(CCNC(=S)Nc2ccc(Br)cn2)c1 |  | 94 | 98 nM | 8500 nM |  | 24 nM |  |
| C#CCOCCOCCOc1ccc(OC)cc1CCNC(=S)Nc1ccc(Br)cn1 |  | 17 | 390 nM | 6800 nM |  |  |  |
| COc1ccc(OCCCC#N)c(CCNC(=S)Nc2ccc(Br)cn2)c1 |  | 76 | 50 nM | 3800 nM |  |  |  |
| C#CCCCOc1ccc(OC)cc1CCNC(=S)Nc1ccc(Br)cn1 |  | 40 | 250 nM | 10000 nM |  | 27 nM |  |
| CC#CCOc1ccc(OC)cc1CCNC(=S)Nc1ccc(Br)cn1 |  | 74 | 270 nM | 20000 nM |  |  |  |
| COc1ccc(OCC#N)c(CCNC(=S)Nc2ccc(Br)cn2)c1 |  | 46 | 120 nM | 5500 nM |  |  |  |
| C#CCOCCOc1ccc(OC)cc1CCNC(=S)Nc1ccc(Br)cn1 |  |  | 95 nM | 9500 nM |  | 41 nM |  |
| CCCOc1ccc(OC)cc1CCNC(=S)Nc1ccc(Br)cn1 |  | 1 | 95 nM | 100 nM |  |  |  |
| C#CCOc1ccc(OC)cc1CCNC(=S)Nc1ccc(Br)cn1 |  | 2 | 52 nM | 100 nM |  |  |  |
| COc1ccc(OCCOCc2ccccc2)c(CCNC(=S)Nc2ccc(Br)cn2)c1 |  | 3 | 2000 nM | 5800 nM |  |  |  |
